Most compounds without a hit are left out; they make up all but 5.9% or so of the library.
GASC1 inh = KDM4C (human) demethylase inhibition | Q9H3R0 | GST-KDM4C 2-372, H3K9me3 peptide, LANCE TR-FRET | inhibition, % at 12.5 µM | 0.15% of 96,000 active | AID 720574;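 active = mean replicate inhibition above about 25%, with at least 55% of replicates also reaching it, limit read from the data, passing the limit was not always enough; inconclusive = only one of those two conditions met; inactive = neither condition met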
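Compound: one test concentration per compound; Material: GST-GASC-1 enzyme fragment 2-372; Amount: GASC-1 enzyme at 10 nM final in reaction; Also added: H3K9me3 peptide substrate, Fe(II), 2-oxoglutarate; Technique: LANCE TR-FRET; Times: 30 min demethylation and 1 h detection at room temperature.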
Pf Dd2 inh = inhibitors of Plasmodium falciparum Dd2 growth | activity change, % at 10 µM | P. falciparum Dd2 growth, SYBR Green, 72 h; stronger effect = lower value | 2.3% of 94,000 active | AID 1159554; in the data active = activity change below about -80%; inconclusive = no clear call, values can overlap the other calls
IDH1 R132H inh = inhibitors of human IDH1 R132H. O75874. IDH1 R132H reductase, diaphorase/resazurin fluorescence, 60 min. inhibition, % at 10 µM. 0.18% of 70,000 active; in the data active = inhibition above about 34%; inconclusive = no clear call, values can overlap the other calls; inactive = below about 11%;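 note: 0% = DMSO and 100% = no enzyme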
Target sequence (O75874 whole entry R132H): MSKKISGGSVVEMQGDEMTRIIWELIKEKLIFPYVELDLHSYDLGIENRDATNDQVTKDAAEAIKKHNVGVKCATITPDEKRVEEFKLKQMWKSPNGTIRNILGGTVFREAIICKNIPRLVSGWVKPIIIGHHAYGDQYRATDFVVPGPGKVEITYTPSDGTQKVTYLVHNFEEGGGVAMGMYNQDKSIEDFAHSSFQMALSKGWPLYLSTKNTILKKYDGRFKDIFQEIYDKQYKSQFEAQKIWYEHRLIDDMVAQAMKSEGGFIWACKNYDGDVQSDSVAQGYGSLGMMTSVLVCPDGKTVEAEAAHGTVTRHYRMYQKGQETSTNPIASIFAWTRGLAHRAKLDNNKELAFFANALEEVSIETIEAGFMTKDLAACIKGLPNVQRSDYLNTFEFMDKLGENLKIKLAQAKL
T cruzi growth-1 = inhibitors of T. cruzi proliferation | 5.9% of 77,000 active | inhibition, % at 8.34 µM | T. cruzi beta-gal in NIH3T3, GalScreen luminescence, 90 h | AID 624255;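 active = mean inhibition above about 93%, with at least 55% of replicates each passing it, limit read from the data, passing the limit was not always enough; inconclusive = only one of those two conditions holds; inactive = neither condition holds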
T cruzi growth-2 = Trypanosoma cruzi proliferation inhibition; shares compounds with T cruzi growth-1; T. cruzi beta-gal in NIH3T3, GalScreen luminescence, 90 h; inhibition, % at 8.35 µM; 72% of 5,600 active;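 active = mean replicate inhibition above about 95% and at least 55% of replicates individually reaching it, limit read from the data; inconclusive = only one of the two criteria is met; inactive = neither criterion is met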
T cruzi growth-3 = inhibitors of T. cruzi proliferation; T. cruzi beta-gal in NIH3T3, GalScreen luminescence, 90 h; AID 651740; inhibition, % at 2.09 µM; shares compounds with T cruzi growth-1; 21% of 5,600 active;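 active = mean inhibition above about 95%, with at least 55% of replicates also reaching it, limit read from the data; inconclusive = meets just one of the two conditions; inactive = meets neither condition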;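 note: plate controls were neutral control median for no effect and positive control median for full effect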
NIH3T3 tox = NIH/3T3 (mouse) viability loss; shares compounds with T cruzi growth-1; NIH/3T3 viability, CellTiter-Glo ATP luminescence, 90 h; cytotoxicity (signal decrease), % at 8.35 µM; 14% of 5,600 active;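 active = mean signal decrease across replicates above about 35% based on untreated-well scatter, with enough replicates individually passing, limit read from the data; inconclusive = no rule stated though some were filed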;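 note: 0% = median of neutral control wells and 100% = median of positive control wells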
NIH3T3 tox 2 = kills mouse NIH/3T3 fibroblasts; AID 651744; inhibition, % at 24.9 µM; 56% of 5,600 active; NIH/3T3 viability, CellTiter-Glo ATP luminescence, 90 h; shares compounds with T cruzi growth-1;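 active = mean loss of cell viability signal at or above a set limit, and enough replicates individually reaching it; inconclusive = meets only the mean limit or only the replicate share; inactive = meets neither condition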;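 note: 0% = median of neutral control wells and 100% = median of positive control wells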
The depositor's hits bear a star; ? = inconclusive; · = not tested or not shown.

SMILES | GASC1 inh | Pf Dd2 inh | IDH1 R132H inh | T cruzi growth-1 | T cruzi growth-2 | T cruzi growth-3 | NIH3T3 tox | NIH3T3 tox 2
Cc1ccc(NC(=O)CSc2nc(C)cc(C(F)(F)F)n2)cc1 | · | · | 0 | · | · | · | · | ·
CCn1c2ccccc2c2cc(/C=N/NC(=O)CCCCCC(=O)Nc3ccccc3O)ccc21 | · | · | 0 | · | · | · | · | ·
Cc1cc(Cl)c(S(=O)(=O)Nc2ccc(I)cc2)cc1OCC(N)=O | · | · | 0 | · | · | · | · | ·
Cn1c(SCC(=O)Nc2ccc(Br)cc2)nnc1-c1cccnc1 | · | · | 0 | · | · | · | · | ·
COCC(=O)N1[C@@H](C#N)[C@@H](c2ccc(C#Cc3ccccc3F)cc2)[C@@H]1CO | 2 | -7 | · | 106* | 89 | 41 | 18 | 94*
COCC#Cc1ccc2c(c1)O[C@@H](CN(C)CC1CCCCC1)[C@@H](C)CN([C@@H](C)CO)S2(=O)=O | -1 | -70 | -2 | 105* | 102* | 85 | 11 | 40*
COc1ccc(C#Cc2ccc3c(c2)O[C@H](CN(C)C(=O)Nc2cccc(OC)c2)[C@H](C)CN([C@H](C)CO)S3(=O)=O)cc1 | -2 | -78 | · | 98* | 105* | 111* | 1 | 11
Cc1ccc(-c2ccc3c(c2)O[C@H](CN(C)C(=O)NC(C)C)[C@H](C)CN([C@H](C)CO)S3(=O)=O)cc1 | 2 | 20 | 0 | 32 | · | · | · | ·
O=C(NCc1ccco1)c1cc(-c2cccnc2)nc2ccc(Br)cc12 | · | · | 0 | · | · | · | · | ·
COc1cccc(C#Cc2ccc([C@H]3[C@H](C#N)N(C(=O)C4CC4)[C@H]3CO)cc2)c1 | -4 | -39 | · | 104* | 106* | 76 | 6 | 42*
COCC#Cc1ccc([C@H]2[C@@H](CO)N3CCCCN(Cc4ccncc4)C[C@H]23)cc1 | 4 | 14 | · | 108* | 106* | 74 | 17 | 30
Cc1nc(SCC(=O)Nc2ccc(I)cc2)nc2c1CCCC2 | · | · | 0 | · | · | · | · | ·
COc1ccccc1CN(C)C[C@@H]1OCc2ccccc2-c2c(n(C)c3ccccc23)C(=O)N([C@H](C)CO)C[C@@H]1C | 2 | -1 | · | · | · | · | · | ·
Cc1ccccc1S(=O)(=O)N1CC[C@H]2[C@H](CO)Nc3ccc(-c4ccccc4F)cc3[C@H]21 | -2 | -7 | · | 109* | 99* | 31 | 43* | 103*
CCC(=O)Nc1ccc2c(c1)OC[C@@H](C)N(CCc1ccccc1)C[C@H](C)[C@@H](OC)CN(C)C2=O | 1 | -34 | 0 | 58 | · | · | · | ·
COc1ccc(-c2cn(S(=O)(=O)c3ccccc3OC)nc2N)cc1OC | · | · | -1 | · | · | · | · | ·
COc1ccc(CN(C)C[C@@H]2OCCCC[C@H](C)Oc3ccc(NC(=O)Nc4cccc5ccccc45)cc3C(=O)N([C@@H](C)CO)C[C@@H]2C)cc1 | -1 | ? | -6 | ? | 103* | 96* | 25 | 103*
Cc1ccc(S(=O)(=O)Nc2ccc3c(c2)C(=O)N([C@@H](C)CO)C[C@@H](C)[C@@H](CN(C)CC2CC2)OCCCC[C@@H](C)O3)cc1 | · | -28 | · | ? | 81 | 26 | -13 | -14
O=C(COc1ccc(Cl)cc1Br)Nc1ccccc1C(=O)NC1CCCCC1 | · | · | 0 | · | · | · | · | ·
Cc1ccc(S(=O)(=O)N2CC[C@@H]3[C@H](CO)Nc4ccc(Br)cc4[C@@H]32)cc1 | -6 | 29 | · | ? | 109* | 15 | 15 | 33*
COC(=O)C[C@@H]1C[C@@H]2c3cc(N(C)C)ccc3O[C@@H]2[C@H](CO)O1 | · | -1 | -3 | 91 | · | · | · | ·
C[C@@H]1CN([C@@H](C)CO)C(=O)c2cc(C#CCN(C)C)cnc2O[C@@H]1CN(C)Cc1ccc(-c2ccccc2)cc1 | 8 | · | · | 112* | 110* | 107* | 47* | 105*
Cc1nonc1OCCNc1ccc(C(F)(F)F)cc1[N+](=O)[O-] | · | · | 5 | · | · | · | · | ·
C[C@H]1CN([C@@H](C)CO)C(=O)c2cccc(NC(=O)c3ccc(-c4nccs4)cc3)c2O[C@H]1CN(C)Cc1ccc(C(=O)Nc2ccccc2N)cc1 | -1 | -91* | · | 98* | 102* | 101* | 22 | 56*
CCCn1nnc(NC(=O)COc2ccc(Cl)c(C)c2)n1 | · | · | 0 | · | · | · | · | ·
SMILES | GASC1 inh | Pf Dd2 inh | IDH1 R132H inh | T cruzi growth-1 | T cruzi growth-2 | T cruzi growth-3 | NIH3T3 tox | NIH3T3 tox 2
C[C@@H]1CN([C@H](C)CO)C(=O)c2cc(NC(=O)Nc3ccc4c(c3)OCO4)ccc2O[C@H]1CN(C)Cc1ccc(Oc2ccccc2)cc1 | 0 | 15 | · | -77 | · | · | · | ·
O=C(C[C@H]1CC[C@H]2[C@@H](COC[C@H](O)CN2Cc2cc(F)ccc2F)O1)NCc1ccc(Cl)cc1 | 1 | -50 | · | ? | 40 | 11 | 3 | 17
C[C@@H]1CN([C@H](C)CO)S(=O)(=O)c2ccc(C#CCN(C)C)cc2O[C@H]1CN(C)C(=O)C1CCC1 | 1 | -7 | -4 | 100* | ? | 100* | -1 | 2
O=C(C[C@@H]1C[C@@H]2c3cc(NC(=O)Cc4ccncc4)ccc3O[C@@H]2[C@H](CO)O1)NCc1ccccc1 | -2 | -39 | 0 | -2 | · | · | · | ·
OC[C@@H]1Nc2ccc(C#Cc3ccccc3)cc2[C@H]2[C@@H]1CCN2Cc1nccs1 | 3 | -40 | · | ? | 99* | 107* | 31 | 99*
C[C@H]1CN([C@@H](C)CO)S(=O)(=O)c2ccc(C#CC3CCCCC3)cc2O[C@@H]1CN(C)C | -3 | -48 | -1 | 109* | 109* | 81 | 18 | 104*
COc1ccccc1OCC(O)Cn1cnc2ccccc21 (stereo unspecified) | · | · | 0 | · | · | · | · | ·

Screens as filed in PubChem BioAssay.
